The source of these data is ChEMBL document CHEMBL1135880, “Synthesis and X-ray studies of chiral allosteric modifiers of hemoglobin” (J Med Chem, 2002).

Experiment [1] addresses T1, Hemoglobin HbA (Homo sapiens) (UniProt P69905+P68871). The experiment can be described thus: The Hill coefficient at 50% saturation (n50) between 40 and 60% oxygen saturation (n50 control value with no effector present, 2.7). Format: protein-complex assay.
Experiment [2] addresses T1, Hemoglobin HbA (Homo sapiens). The experiment in a line: Ability to right-shift the oxygen equilibrium curves (OECs) quantified by ability to increase in P50 in whole blood analyses. It is filed as functional, tissue-based. The procedure, abridged: (§1)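 Human whole blood; DMSO stock 200 mM, final 5 mM effector, DMSO-only control. Duplicate samples equilibrated ~10 min at 37 °C in tonometers against gas mixtures of 2.95%, 5.85% and 8.75% O2 with 5.8% CO2, balance N2. pO2 and sO2 read on blood gas analyzer and co-oximeter. P50 and n50 from nonlinear regression; ΔP50 = P50 effector − P50 control.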

Experiment [3] has the same target. The experiment can be described thus: The difference in the partial pressure of oxygen at 50% saturated Hb. Format: functional. An outline of the steps: as §1
The target is the same in experiment [4]. The experiment can be described thus: Ability to right-shift the oxygen equilibrium curves (OECs) quantified by ability to increase in P50 at which Hb was 50% saturated with oxygen in the presence of the effector at the concentration of 5 mM. Format: functional. An outline of the steps: as §1
For experiment [5] the target is unchanged. The experiment can be described thus: Ability to right-shift the oxygen equilibrium curves (OECs) quantified by ability to increase in P50 at which Hb was 50% saturated with oxygen in the […] of the effector. It is filed as functional.
For experiment [6] the target is unchanged. The experiment can be described thus: Oxygen pressure in mmHg at which Hb is 50% saturated with oxygen at 50-60 uM heme concentration and in the presence of 0.5 mM effector. It is filed as functional.
Experiment [7] shares this target. The experiment in a line: The Hill coefficient at 50% saturation (n50) in the presence of effector. It is filed as protein-complex assay. An outline of the steps:
as §1

Experiment [8] shares this target. The experiment in a line: Ratio of […] (P50 control value with no effector present 5.0 mmHg, in case of DMSO is 4.7 mmHg ). Format: functional.

T1 sequence (P68871 2-147 partner limits assumed): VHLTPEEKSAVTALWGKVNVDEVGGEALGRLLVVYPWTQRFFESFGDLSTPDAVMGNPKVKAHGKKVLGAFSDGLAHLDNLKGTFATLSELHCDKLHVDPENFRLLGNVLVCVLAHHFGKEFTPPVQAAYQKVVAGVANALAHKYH
T1 sequence (P69905 2-142 limits assumed): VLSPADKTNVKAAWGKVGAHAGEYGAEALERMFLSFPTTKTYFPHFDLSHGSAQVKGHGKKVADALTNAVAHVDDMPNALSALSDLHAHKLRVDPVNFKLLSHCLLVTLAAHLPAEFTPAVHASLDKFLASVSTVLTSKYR

Consider `Cc1cc(C)cc(NC(=O)Cc2ccc(OC3(C(=O)N[C@H](CC(C)C)C(=O)O)CCCC3)cc2)c1`, for which, in experiment [1], the Hill coefficient (n50) was 2.6. Moreover, the P50c in experiment [2] amounted to 27.1 mmHg. The molecule also showed a Delta P50 in experiment [3] of 15.2. The P50e turned out to be 42.6 mmHg in experiment [4], 41.9 mmHg in experiment [5] and 9.4 mmHg in experiment [6]. Also, the n50e in experiment [7] was found to be 2.3. The P50e / P50c in experiment [8] was 1.9.
`Cc1cc(C)cc(NC(=O)Cc2ccc(OC3(C(=O)N[C@@H](CO)C(=O)O)CCCC3)cc2)c1` registered a Hill coefficient (n50) in experiment [1] of 2.6. Moreover, in experiment [2], the P50c came to 26.2 mmHg. Besides, in experiment [3], the Delta P50 is 15.5. Also, the P50e in experiment [4] amounted to 44.7 mmHg; in experiment [5], 38.7 mmHg; in experiment [6] it was 17.1 mmHg. Moreover, the n50e in experiment [7] was 2.3. In addition, the P50e / P50c in experiment [8] was 3.4.
Regarding `Cc1cc(C)cc(NC(=O)Cc2ccc(OC(C)(C)C(=O)O)cc2)c1`, the Hill coefficient (n50) in experiment [1] was found to be 2.3. Also, in experiment [2], the P50c came out at 29.8 mmHg. In experiment [3], this molecule returned a Delta P50 of 51.5. The P50e came out at 82.6 mmHg in experiment [4] and 80 mmHg in experiment [5]. In addition, in experiment [7], the n50e worked out at 1.5. Further, the P50e / P50c in experiment [8] stood at 4.7.
`Cc1cc(C)cc(NC(=O)Cc2ccc(OC3(C(=O)N[C@H](CO)C(=O)O)CCCC3)cc2)c1`: in experiment [1], the Hill coefficient (n50) is 2.6. For the same molecule, the P50c in experiment [2] came out at 27.1 mmHg. This molecule also yielded a Delta P50 in experiment [3] of 5.4. Also, the P50e came out at 34 mmHg in experiment [4], 31.1 mmHg in experiment [5] and 11.2 mmHg in experiment [6]. The n50e in experiment [7] turned out to be 2.1. In addition, the P50e / P50c in experiment [8] was 2.3.
As for `CC[C@@H](C)[C@@H](NC(=O)C1(Oc2ccc(CC(=O)Nc3cc(C)cc(C)c3)cc2)CCCC1)C(=O)O`, the Hill coefficient (n50) in experiment [1] stood at 2.6. Besides, the P50c in experiment [2] was 26.5 mmHg. In experiment [3], the Delta P50 turned out to be 13.2. In addition, the results for the P50e in experiment [4], in experiment [5] and in experiment [6] were 40.6 mmHg, 38.9 mmHg and 12.3 mmHg, respectively. Moreover, in experiment [7], the n50e turned out to be 2.3. The P50e / P50c in experiment [8] is 2.5.
In experiment [1], `Cc1cc(C)cc(NC(=O)Cc2ccc(OC3(C(=O)N[C@H](CCC(=O)O)C(=O)O)CCCC3)cc2)c1` displayed a Hill coefficient (n50) of 2.6. In experiment [2], the P50c was 28.3 mmHg. This molecule also showed a Delta P50 in experiment [3] of 22.5. For the same molecule, the P50e in experiment [4] came out at 51.4 mmHg; in experiment [5], 50.1 mmHg; in experiment [6], 16.8 mmHg. Also, the n50e in experiment [7] amounted to 2. In addition, in experiment [8], the P50e / P50c amounted to 3.4.
`Cc1cc(C)cc(NC(=O)Cc2ccc(OC3(C(=O)N[C@H](C(=O)O)C(C)C)CCCC3)cc2)c1` returned a Hill coefficient (n50) in experiment [1] of 2.7. For the same molecule, the P50c in experiment [2] turned out to be 25.7 mmHg. In experiment [3], this molecule gave a Delta P50 of 28.6. The P50e is 54.8 mmHg in experiment [4], 53.9 mmHg in experiment [5] and 13 mmHg in experiment [6]. For the same molecule, the n50e in experiment [7] stood at 2. Besides, in experiment [8], the P50e / P50c is 2.6.
On to `CSCC[C@@H](NC(=O)C1(Oc2ccc(CC(=O)Nc3cc(C)cc(C)c3)cc2)CCCC1)C(=O)O`, for which the Hill coefficient (n50) in experiment [1] is 2.8. For the same molecule, in experiment [2], the P50c was 24.5 mmHg. For the same molecule, in experiment [3], the Delta P50 was determined as 20.6. Besides, the P50e in experiment [4] stood at 45.5 mmHg; in experiment [5], 44.8 mmHg; in experiment [6], 9.5 mmHg. The n50e in experiment [7] is 2.1. The P50e / P50c in experiment [8] stood at 1.9.
`Cc1cc(C)cc(NC(=O)Cc2ccc(OC3(C(=O)N[C@@H](C(=O)O)C(C)O)CCCC3)cc2)c1` (stereo partly drawn) showed a Hill coefficient (n50) in experiment [1] of 2.6. Moreover, in experiment [2], the P50c was found to be 27.5 mmHg. Besides, the Delta P50 in experiment [3] worked out at 12.9. In addition, the P50e in experiment [4] was determined as 41.1 mmHg; in experiment [5], 39.7 mmHg; in experiment [6], 14.3 mmHg. For the same molecule, the n50e in experiment [7] amounted to 2.2. Moreover, the P50e / P50c in experiment [8] came out at 2.9.
The molecule `Cc1cc(C)cc(NC(=O)Cc2ccc(OC3(C(=O)O)CCCC3)cc2)c1` had a Hill coefficient (n50) in experiment [1] of 2.4. Also, the P50c in experiment [2] is 28.9 mmHg. In experiment [3], this molecule had a Delta P50 of 42.3. Moreover, the values for the P50e in experiment [4] and in experiment [5] were 74.7 mmHg and 67.7 mmHg, respectively. Further, in experiment [7], the n50e came out at 1.7. Also, in experiment [8], the P50e / P50c was 5.1.
